Active and inactive are the calls of the source. No cut-off for these calls is given here.
Experiments:
[1] = molecular target: T1, Interferon alpha/beta receptor 1 (Homo sapiens) (UniProt P17181); assay: Inhibition of IFNAR in human Daudi cells assessed as reduction of IFN-induced STAT1 phosphorylation at 200 uM after 15 mins by Western blotting; assay type: cell-based
T1 sequence (whole entry): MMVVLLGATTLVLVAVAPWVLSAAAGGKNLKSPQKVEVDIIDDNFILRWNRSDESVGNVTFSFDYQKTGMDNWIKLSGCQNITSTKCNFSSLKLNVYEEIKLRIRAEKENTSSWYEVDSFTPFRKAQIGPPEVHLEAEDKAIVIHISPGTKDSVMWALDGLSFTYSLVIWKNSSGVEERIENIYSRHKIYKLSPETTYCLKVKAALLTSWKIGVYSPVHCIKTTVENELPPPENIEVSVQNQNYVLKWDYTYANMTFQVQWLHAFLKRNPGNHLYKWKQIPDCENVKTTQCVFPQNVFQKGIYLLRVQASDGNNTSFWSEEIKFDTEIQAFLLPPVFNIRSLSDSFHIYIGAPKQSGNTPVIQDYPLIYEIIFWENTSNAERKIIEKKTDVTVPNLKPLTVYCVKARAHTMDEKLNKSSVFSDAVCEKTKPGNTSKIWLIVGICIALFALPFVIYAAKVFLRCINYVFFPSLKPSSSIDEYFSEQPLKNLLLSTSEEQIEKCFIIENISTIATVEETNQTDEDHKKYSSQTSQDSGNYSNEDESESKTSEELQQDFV
How it was run: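 Daudi cells untreated, given 10 pg IFN alfacon-1 alone, or 10 pg IFN plus 200 µM compound for 15 min. Lysed in phosphorylation lysis buffer with protease and phosphatase inhibitors. Equal protein run on SDS–PAGE and immunoblotted for tyrosine-phosphorylated STAT1. Bands quantitated relative to tubulin. Data representative of duplicate independent experiments.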

[2] = Distribution coefficient, log D of the compound at pH 7.4; conditions: octanol/water
[3] = molecular target: T1, Interferon alpha/beta receptor 1 (Homo sapiens); assay: Inhibition of IFNAR in human Daudi cell nuclear extracts assessed as reduction of IFN-induced STAT1 phosphorylation at 200 uM after 15 mins by Western blotting
How it was run: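 Daudi cells untreated, given 10 pg IFN alfacon-1 alone, or 10 pg IFN plus 200 µM compound for 15 min. Nuclear extracts immunoblotted for tyrosine-phosphorylated STAT1. Band intensities quantitated relative to tubulin as loading control.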

[4] = molecular target: T1, Interferon alpha/beta receptor 1 (Homo sapiens); assay: Inhibition of IFNAR in human Daudi cells assessed as reduction of STAT-DNA binding at 200 uM by EMSA; assay type: cell-based
How it was run: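 Daudi cells untreated, given 100 pg IFN alfacon-1, or IFN plus the indicated compound doses for 15 min. Protein–DNA complexes resolved by native PAGE (EMSA).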

[5] = Solubility of the compound; assay type: physicochemical
Daudi = assay: Cytotoxicity against human Daudi cells assessed as cell viability up to 200 uM after 24 hrs by propidium iodide staining; assay type: cell-based
How it was run: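 Daudi cells (1 × 10⁶) left untreated or exposed to the indicated compound doses for 24 h, washed twice in PBS and resuspended in PBS with 2% FCS. 10⁵ cells stained with propidium iodide for 15 min; dead (PI-positive) cells counted by FACS.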

CCOC(=O)c1nn(-c2ccc(C)cc2)c(C)c1C(=O)C1=NOC2C(=O)N(c3ccccc3C)C(=O)C12 (stereo not given)
inhibition [1]: inactive | logD [2]: -0.1

O=C(c1cc(S(=O)(=O)Nc2cccc(Cl)c2)c(Cl)cc1Cl)N1CCN(Cc2ccc3c(c2)OCO3)CC1
inhibition [1]: inactive | logD [2]: 2.4

COc1ccccc1NS(=O)(=O)c1cc(C(=O)N2CCN(Cc3ccc4c(c3)OCO4)CC2)ccc1Cl
inhibition [1]: inactive | logD [2]: -0.3

O=C(c1cc(S(=O)(=O)Nc2cccc(C(F)(F)F)c2)ccc1Cl)N1CCN(Cc2ccc3c(c2)OCO3)CC1
inhibition [1]: inactive | logD [2]: -0.1

COc1ccccc1NS(=O)(=O)c1ccc2oc(=S)n(CN3CCN(c4ccc(F)cc4)CC3)c2c1
inhibition [1]: inactive | logD [2]: 0.2

O=C(c1cc(S(=O)(=O)Nc2ccccc2F)c(Cl)cc1Cl)N1CCN(Cc2ccc3c(c2)OCO3)CC1
inhibition [1]: inactive | logD [2]: 0.01

O=C(c1ccc(NS(=O)(=O)c2cc(Cl)sc2Cl)cc1)N1CCN(Cc2ccc3c(c2)OCO3)CC1
inhibition [1]: Active | inhibition [3]: Active | inhibition [4]: Active

Cc1ccc(-n2c(SCC(=O)N/N=C/c3ccccc3OCC(=O)O)nc3ccccc3c2=O)cc1 (mixture of isomers)
inhibition [1]: Active | inhibition [3]: Active | solubility [5]: soluble | logD [2]: 4.7 | Activity (Daudi): Non-toxic | inhibition [4]: Active

CCOc1ccccc1/C=N/NC(=O)CSc1nc2ccccc2c(=O)n1-c1ccccc1C (mixture of isomers)
inhibition [1]: inactive | logD [2]: 5.8

O=C(O)CCCCCN1C(=O)/C(=C/c2c(N3CCCc4ccccc43)nc3ccccn3c2=O)SC1=S (mixture of isomers)
inhibition [1]: Active | inhibition [3]: Active | logD [2]: 8.9 | Activity (Daudi): Toxic | inhibition [4]: Active

O=C(c1cccc(S(=O)(=O)Nc2ccc(Cl)cc2)c1)N1NC2=C(CCC/C2=C\c2ccco2)C1c1ccco1 (mixture of isomers)
inhibition [1]: inactive | logD [2]: -0.8

Source: ChEMBL document CHEMBL3102792, “Small molecule mimetics of an interferon-α receptor interacting domain” (Bioorg Med Chem, 2014)
